The source of these data is ChEMBL document CHEMBL1132718, “Design and synthesis of imidazoline derivatives active on glucose homeostasis in a rat model of type II diabetes. 2. Syntheses and biological activities of 1,4-dialkyl-, 1,4-dibenzyl, and 1-benzyl-4-alkyl-2-(4',5'-dihydro-1'H-imidazol-2'-yl)piperazines and isosteric analogues of imidazoline” (J Med Chem, 1999).

SMILES strings stand for the structures.

Broadly, the logP is a log measure of how a compound divides between an organic and an aqueous phase.

The subject of series [1] is Rattus norvegicus. The experiment in a line: Percent of variation of glycemia value 30 mins after glucose administration by intraperitoneal dose of 100 uM/Kg to STZ rats compared to untreated rats. Format: functional. Set-up: unit: %. The method in brief:
(§1)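 STZ-diabetic rats: 3-month-old male Wistar (250 g) given streptozotocin 35 mg/kg iv. Single ip dose of 100 µmol/kg, then iv glucose 0.5 g/kg for IVGTT. Read-outs: ΔG (glycemia increment over baseline integrated over 30 min), G30 (glycemia at 30 min), K (disappearance rate 5–30 min). Expressed as percent variation versus untreated STZ rats, normalized to nondiabetic controls; 4–8 rats per compound, ±SEM.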

Series [2] concerns Rattus norvegicus. Put plainly: Rate of glucose disappearance between 5 and 30 min after glucose administration with an intraperitoneal administration of 100 (umol/kg) to STZ rats. It counts as functional, organism-based. Put shortly: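 Three-month-old male Wistar rats (250 g) made diabetic with streptozotocin 35 mg/kg iv. Single ip dose of 100 µmol/kg, then IVGTT with glucose 0.5 g/kg iv. K is the rate of glucose disappearance between 5 and 30 min after the glucose load. Expressed as percent variation between treated and untreated diabetic rats, relative to nondiabetic controls. 4–8 rats per compound, ±SEM.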

Series [3] has as its system Rattus norvegicus. The experiment in a line: Incremental glycemia values over baseline integrated over 30 min after glucose administration (iv) at a concentration 0.5 g/kg. It counts as functional. The arrangement: unit: %. Put shortly:
as §1

The nature of series [4]: Partition coefficient (logP). It counts as physicochemical. The conditions noted are these: octanol/water.
The subject of series [5] is Rattus norvegicus. Put plainly: Percent of variation of glycemia value 30 mins after glucose administration with a peroral administration of 100 umol/kg to STZ rats. It counts as functional. Set-up: unit: %. The method in brief: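 Oral (po) dosing at 100 µmol/kg in STZ rats (male Wistar, 3 months old, 250 g, streptozotocin 35 mg/kg iv), followed by IVGTT with glucose 0.5 g/kg iv. G30 (glycemia 30 min after the glucose load) is expressed as percent variation between treated and untreated STZ rats, relative to nondiabetic controls.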

`C=CCN1CCN(CC=C)C(C2=NCCN2)C1` (configuration not stated): in series [1], the G30 is 30. Besides, the K in series [2] amounted to 35. In addition, in series [3], the “Delta G” value worked out at 19.

Turning to `CC(C)CN1CCN(C)C(C2=NCCN2)C1` (configuration not stated), the G30 in series [1] was 21. The compound further yielded a K in series [2] of 42. The “Delta G” value in series [3] stood at 40.

As to `c1ccc2c(c1)OCC(C1=NCCN1)O2` (configuration not stated) [IDAZOXAN], the G30 in series [1] was determined as 48. This compound also displayed a K in series [2] of 79. For the same compound, the “Delta G” value in series [3] was 8.

With `CN1CCN(c2ccccc2)C(C2=NCCN2)C1` (configuration not stated), the G30 in series [1] is reported as 28. This compound returned a K in series [2] of 39. The “Delta G” value in series [3] came to 6.

`COc1ccccc1CN1CCN(C)CC1CC1=NCCN1` (configuration not stated) came in with a G30 in series [1] of 36. Besides, the K in series [2] stood at 53. The “Delta G” value in series [3] is recorded as 31.

In turn, `C1CCC(N2CCN(C3CCCC3)C(C3=NCCN3)C2)C1` (configuration not stated) showed a G30 in series [1] of 103. Further, the K in series [2] is 23. Further, the “Delta G” value in series [3] is 58.

As for `CCC(C)CN1CCN(CC(C)CC)C(C2=NCCN2)C1` (configuration not stated), the logP in series [4] came to 3.22. In addition, the G30 in series [1] amounted to 83; in series [5] it was 4.3. The K in series [2] was 82. In series [3], the “Delta G” value worked out at 104.

Compound `CC(C)N1CCN(c2ccccc2)C(C2=NCCN2)C1` (configuration not stated) came in with a G30 in series [1] of 91. Besides, the K in series [2] is 102. In addition, in series [3], the “Delta G” value turned out to be 11.

`CN1CCN(Cc2ccc(Cl)cc2Cl)C(CC2=NCCN2)C1` (configuration not stated) registered a G30 in series [1] of 42. This compound also registered a K in series [2] of 91. Besides, in series [3], the “Delta G” value was found to be 19.

As for `CN1CCN(Cc2ccc(Cl)cc2Cl)C(C2=NCCN2C)C1` (configuration not stated), the G30 in series [1] came to 75. In series [2], this compound returned a K of 64. Further, the “Delta G” value in series [3] was 24.

In series [1], `CN1CCN(Cc2ccc(Cl)cc2Cl)C(C2=NCCCN2)C1` (configuration not stated) had a G30 of 30. In series [2], this compound yielded a K of 38. The “Delta G” value in series [3] worked out at 47.

In turn, `CN1CCN(Cc2ccccc2Cl)C(C2=NCCO2)C1` (configuration not stated) came in with a G30 in series [1] of 0. The K in series [2] worked out at 0. In addition, the “Delta G” value in series [3] is recorded as 8.

`CC(C)N1CCN(c2ccccc2)CC1C1=NCCN1` (configuration not stated) showed a G30 in series [1] of 15. In series [2], this compound gave a K of 60. Also, the “Delta G” value in series [3] is on record as 0.

The compound `CC(C)CN1CCN(CC(C)C)C(C2=NCCN2)C1` (configuration not stated) showed a lipophilicity (logP) in series [4] of 2.18. The G30 in series [1] was 89; in series [5] it was 66. The K in series [2] was 79. For the same compound, the “Delta G” value in series [3] stood at 141.

Take `C/N=C(/N)C1CN(C(C)C)CCN1C(C)C` (configuration not stated): the G30 in series [1] worked out at 77. For the same compound, the K in series [2] worked out at 62. For the same compound, in series [3], the “Delta G” value is 43.

As for `CN1CCN(Cc2ccc(Cl)cc2Cl)C(C2=NCCN2)C1` (configuration not stated), in series [4], the logP was found to be 2.21. The G30 turned out to be 112 in series [1] and 64 in series [5]. In addition, the “Delta G” value in series [3] amounted to 105.

In series [4], `C=C(C)CN1CCN(CC(=C)C)C(C2=NCCN2)C1` (configuration not stated) registered a log partition coefficient (logP) of 1.45. Also, the G30 in series [1] is listed as 96; in series [5], 0. The compound further displayed a K in series [2] of 117. Further, in series [3], the “Delta G” value was 116.

Compound `C1CNC(C2CN(C(C3CC3)C3CC3)CCN2C(C2CC2)C2CC2)=N1` (configuration not stated) gave a G30 in series [1] of 89. Also, in series [2], the K turned out to be 41. The “Delta G” value in series [3] is listed as 24.

Take `CC(C)CN1CCN(C)CC1C1=NCCN1` (configuration not stated): the G30 in series [1] came out at 48. For the same compound, the K in series [2] was 55. The “Delta G” value in series [3] was found to be 113.

Take `CN1CCN(c2ccccc2Cl)CC1C1=NCCN1` (configuration not stated): the G30 in series [1] turned out to be 17. The compound further yielded a K in series [2] of 60. Also, the “Delta G” value in series [3] is on record as 10.

In the case of `CN1CCN(C(C2CC2)C2CC2)C(C2=NCCN2)C1` (configuration not stated), in series [1], the G30 was determined as 55. The compound further returned a K in series [2] of 47. For the same compound, in series [3], the “Delta G” value is recorded as 101.

In series [1], `CN1CCN(Cc2ccc(Cl)cc2Cl)C(c2ncc[nH]2)C1` (configuration not stated) returned a G30 of 14. Moreover, the K in series [2] came to 37. Further, in series [3], the “Delta G” value was 0.

Consider `CC(C)N1CCN(C(C)C)C(CC2=NCCN2)C1` (configuration not stated), for which, in series [1], the G30 is recorded as 0. For the same compound, in series [2], the K was found to be 79. The “Delta G” value in series [3] was 27.

Turning to `N=C(N)C1CN(Cc2ccccc2)CCN1Cc1ccccc1` (configuration not stated), the G30 in series [1] is listed as 65. The K in series [2] stood at 65. For the same compound, the “Delta G” value in series [3] is reported as 55.

`c1ccc(C(CC2=NCCN2)c2ccccn2)cc1` (configuration not stated) [MIDAGLIZOLE] showed a G30 in series [1] of 121. In addition, in series [3], the “Delta G” value is 32.

With `CC(C)N1CCN(C(C)C)C(C2=NCCN2)C1` (configuration not stated), the logP in series [4] was determined as 1.15. For the same compound, the G30 in series [1] worked out at 89; in series [5], 73. Also, in series [2], the K stood at 47. The “Delta G” value in series [3] came to 138.

In series [1], `c1ccc(CN2CCN(Cc3ccccc3)C(CC3=NCCN3)C2)cc1` (configuration not stated) yielded a G30 of 0. The compound further returned a K in series [2] of 49.

Turning to `C=C(C)CN1CCN(CC(C)C)C(C2=NCCN2)C1` (configuration not stated), in series [1], the G30 came out at 41. In addition, the K in series [2] was found to be 76. For the same compound, in series [3], the “Delta G” value was 53.

`C=CCN1CCN(CC(C)C)C(C2=NCCN2)C1` (configuration not stated) yielded a logP in series [4] of 1.3. Moreover, the G30 in series [1] turned out to be 55; in series [5], 23. In series [2], this compound yielded a K of 61. Moreover, in series [3], the “Delta G” value was 115.

In series [1], `CC(C)(C)CN1CCN(CC(C)(C)C)C(C2=NCCN2)C1` (configuration not stated) registered a G30 of 81. The K in series [2] came to 67. Also, the “Delta G” value in series [3] was 54.

Turning to `C/N=C(/N)C1CN(Cc2ccccc2)CCN1Cc1ccccc1` (configuration not stated), the G30 in series [1] was determined as 62. This compound also registered a K in series [2] of 60. Also, the “Delta G” value in series [3] was determined as 50.
